Experimental data as given in PubChem BioAssay.
Calls of active or inactive are those of the source.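 How the source made its calls, unless noted: active means fluorescence slope higher than the sample average by over 3 SD (cut at about -0.22 in these data, passing the limit was not always enough); inactive means the rest.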

Experiments:
[1] = inhibitors of TNFa-induced NFkB p65 translocation, primary screen, imaging, HUVEC, MLSMR starter and 10KST1 sets (AID 438;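 active means inhibition above 20% together with a positive visual image hit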;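 further: compound added about 3h40 before a 20 min TNFalpha stimulation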;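 on inhibition: signal is the nuclear over cytoplasmic p65 intensity ratio per well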); settings: HUVEC TNFa-induced p65 nuclear translocation; cell count: measured here: nuclei count (cytotoxicity indicator), at 2.08 µM; inhibition: at 2 µM, stronger effect = higher value, 0% TNFa-plus-vehicle, 100% no-TNFa wells
[2] = endothelial E-selectin expression blockers – imaging, HUVEC, immunofluorescence, MLSMR starter and 10KST1 sets, primary screen (AID 487;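 active means visually confirmed hit in the image check and inhibition above 20%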;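 on inhibition: signal is fraction of cell area covered by stained E-selectin grains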;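 on nuclei count: 100% = median nuclei count of all wells on the same plate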); settings: HUVEC TNFalpha-induced E-selectin immunofluorescence imaging, at 2 µM; inhibition: stronger effect = higher value; nuclei count: measured here: cell number, toxicity
[3] = Primary imaging screen for DUSP6 inhibitors that restore phospho-Erk in transfected HeLa cells, chemical complementation (AID 609;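 active means compounds giving at least 50% inhibition in the cell-based MKP-3 phosphatase rescue imaging test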;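 on inhibition: phospho-Erk level distribution per well compared with pooled transfected vehicle control wells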); settings: HeLa MKP-3 transfected, phospho-Erk imaging KS statistic, at 10 µM, cells stimulated with TPA for 15 min
[4] = target: Dual specificity protein phosphatase 6 (Homo sapiens) (UniProt Q16828); test: as above; settings: HeLa MKP-3 transfected, phospho-Erk imaging KS statistic; at 10 µM; stronger effect = higher value; cells stimulated with TPA for 15 min
Chain of Dual specificity protein phosphatase 6 (Homo sapiens) (Q16828 whole entry, looked up): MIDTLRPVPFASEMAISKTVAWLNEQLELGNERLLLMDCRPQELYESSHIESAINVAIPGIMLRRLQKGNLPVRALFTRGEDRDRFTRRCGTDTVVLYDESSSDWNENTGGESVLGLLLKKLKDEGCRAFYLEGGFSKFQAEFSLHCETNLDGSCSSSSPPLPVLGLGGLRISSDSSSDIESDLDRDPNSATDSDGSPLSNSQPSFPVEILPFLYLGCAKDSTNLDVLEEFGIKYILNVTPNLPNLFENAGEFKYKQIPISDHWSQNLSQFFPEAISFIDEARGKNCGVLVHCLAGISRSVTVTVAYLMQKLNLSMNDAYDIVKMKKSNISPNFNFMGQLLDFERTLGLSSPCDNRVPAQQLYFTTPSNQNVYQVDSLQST

[5] = target: Voltage-gated potassium channel subunit beta-2 (Rattus norvegicus) (UniProt P62483); test: inhibitors of rat Kvbeta2 reductase activity – biochemical, NADPH fluorescence, primary screen (AID 622); settings: recombinant KvBeta, 4-cyanobenzaldehyde reduction, at 10 µM, stronger effect = higher value;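 further: slope of raw intensity against log time taken from 70 to 1610 s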
Chain of Voltage-gated potassium channel subunit beta-2 (Rattus norvegicus) (P62483 whole entry, looked up): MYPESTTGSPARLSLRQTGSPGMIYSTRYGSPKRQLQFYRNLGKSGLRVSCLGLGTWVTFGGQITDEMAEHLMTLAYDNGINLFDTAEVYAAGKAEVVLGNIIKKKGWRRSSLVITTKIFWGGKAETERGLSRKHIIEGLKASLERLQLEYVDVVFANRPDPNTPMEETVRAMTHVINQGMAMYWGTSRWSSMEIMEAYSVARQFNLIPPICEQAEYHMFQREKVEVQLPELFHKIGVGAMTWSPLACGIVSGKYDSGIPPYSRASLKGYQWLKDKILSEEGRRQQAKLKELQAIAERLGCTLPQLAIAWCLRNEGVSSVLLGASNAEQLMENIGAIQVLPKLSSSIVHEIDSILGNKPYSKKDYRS

[6] = target: Voltage-gated potassium channel subunit beta-2 (Rattus norvegicus) (UniProt P62483); test: enhancers of rat Kvbeta2 NADPH turnover – biochemical, NADPH fluorescence, primary screen (AID 623;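 active means NADPH fluorescence slope more negative than the mean of all samples by about 3 SD, 99.7% confidence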;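 further: fluorescence intensity change per second fitted from 20 to 320 s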); settings: Recombinant KvBeta, NADPH fluorescence decrease slope, 10 min; at 10 µM; stronger effect = lower value
[7] = target: Muscarinic acetylcholine receptor M4 (Homo sapiens) (UniProt P08173); test: M4-linked GIRK flux change, two-sided – cell-based, HEK293 M4/GIRK, thallium flux, BTC-AM, M4 allosteric agonist project, primary screen (AID 625;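 active means fluorescence slope after compound addition differing from the mean of all tested samples at 99.7% confidence, mostly higher but some lower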;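 further: thallium influx through GIRK channels coupled to M4 in HEK293 cells with BTC-AM dye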); settings: at 10 µM, actives lie on both sides
Chain of Muscarinic acetylcholine receptor M4 (Homo sapiens) (P08173 whole entry, looked up): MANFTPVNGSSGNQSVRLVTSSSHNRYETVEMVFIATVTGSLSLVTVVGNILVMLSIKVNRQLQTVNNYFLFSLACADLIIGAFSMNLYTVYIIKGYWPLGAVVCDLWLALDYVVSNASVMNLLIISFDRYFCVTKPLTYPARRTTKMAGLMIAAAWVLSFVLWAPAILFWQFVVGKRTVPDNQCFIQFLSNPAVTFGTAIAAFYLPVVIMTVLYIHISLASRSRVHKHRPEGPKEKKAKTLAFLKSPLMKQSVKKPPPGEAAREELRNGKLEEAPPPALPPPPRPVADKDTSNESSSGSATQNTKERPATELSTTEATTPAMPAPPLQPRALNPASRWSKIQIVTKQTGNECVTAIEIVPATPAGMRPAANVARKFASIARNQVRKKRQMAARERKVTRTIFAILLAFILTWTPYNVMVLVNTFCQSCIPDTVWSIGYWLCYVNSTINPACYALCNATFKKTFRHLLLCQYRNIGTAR
Outline: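 Material: HEK293 cells with M4 receptor and GIRK channels; Times: cells overnight at 37 °C, BTC-AM loading 1 h, reads 2 min total; Technique: kinetic BTC-AM fluorescence sampled at 1 Hz, 10 s pre-addition baseline; Read-out basis: slope over 15–24 s of trace normalized to starting intensity; Controls: carbachol positive, DMSO negative.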

[8] = inhibitors of larval lipid processing in zebrafish, primary screen, whole organism, PED6 fluorescence, gall bladder and intestine (AID 686;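 active means a full or partial loss of lipid-probe fluorescence in the fish gall bladder, intestine or both, judged by eye; inactive means no fluorescence loss, or compound toxic to the fish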;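 further: larvae 5 to 7 days old with five fish per well; signal comes from phospholipase A2 cleavage of quenched PED6 carried via bile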); settings: Zebrafish larvae PED6 lipid processing, fluorescence scoring; screened at 20 µM (by protocol)
Outline: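 Incubation: overnight exposure of larvae to compound plus PED6 / Test system: live zebrafish larvae aged 5-7 days, whole organism / Amount: 5 larvae per well / Read-out basis: visual per-well fluorescence inhibition score / Signal: visual fluorescence microscopy scoring of gall bladder, gut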

[9] = loss of swimming-algae plug formation – whole organism, Chlamydomonas reinhardtii, WT vs cilia-less mutant, absorbance, 96-well, primary screen (AID 463189;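 active means inhibition at or above 50% relative to wild type and mutant plate controls; inactive means inhibition below 50%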;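 further: 0% = wild type cc124 cells in DMSO and 100% = ciliumless bld1 mutant cells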); settings: Chlamydomonas reinhardtii gravitaxis, OD600 absorbance, 2 days; at 10 µM; stronger effect = higher value
[10] = measured here: cell density z-score
[11] = measured here: nuclear c-Myc green intensity z-score
[12] = measured here: nuclear pErk red intensity z-score, stronger effect = higher value

Compound	cell count [1]	inhibition [1]	inhibition [2]	nuclei count [2] [%]	z-score [3, 10]	z-score [3, 11]	z-score [3, 12]	inhibition [4]	fluorescence slope [5]	NADPH fluorescence slope [6]	fluorescence slope [7]	outcome [8]	inhibition [9]
CC1(C)CC(=O)C2=C(C1)OC(N)=C(C#N)C21C(=O)N(CN2CCOCC2)c2ccccc21 (stereo unspecified)	371	-2.9% (inactive)	-122% (inactive)	138	0.502	-1.1	-1.15	19.4% (inactive)	-0.479 (inactive)	-3.3e-05 (inactive)	0.00562 (inactive)	inactive	36.4% (inactive)
CCCC(C)n1[nH]c(=O)cc1N (stereo unspecified)	395	-2.2% (inactive)	-101% (inactive)	137	1.2	-1.78	-0.211	30.7% (inactive)	-0.46 (inactive)	-0.000101 (inactive)	0.00418 (inactive)	inactive	27.7% (inactive)
COc1ccc(-c2nn(C)c(=O)c3ccccc23)cc1NS(C)(=O)=O	373	-6.1% (inactive)	-7.8% (inactive)	104	-0.517	0.9	-0.714	11.9% (inactive)	-0.509 (inactive)	1.7e-05 (inactive)	0.00473 (inactive)	inactive	-10.8% (inactive)
CCCCc1cc(=O)oc2c(CN3CCCC3)c(O)ccc12	600	-1.9% (inactive)	32.2% (inactive)	151	0.99	-0.992	-0.105	4.37% (inactive)	-0.0163 (inactive)	5.9e-06 (inactive)	0.00474 (inactive)	inactive	-2.81% (inactive)
CCn1c(SCC(=O)N2CCOCC2)nc2sc3c(c2c1=O)CCCC3	577	-9.8% (inactive)	-55% (inactive)	122	-0.0545	-0.0901	0.641	-8.59% (inactive)	-0.463 (inactive)	-0.000111 (inactive)	0.0048 (inactive)	inactive	13.7% (inactive)
COc1ccc(CSc2nnc3n(C)c(=O)c4c5c(sc4n23)CCCC5)cc1	563	-1.3% (inactive)	-140% (inactive)	184	0.888	-0.948	-1.27	17.8% (inactive)	-0.41 (inactive)	-1.6e-05 (inactive)	0.00522 (inactive)	inactive	1.97% (inactive)
CCN(CC)c1nc(-c2cccc(OC)c2O)nc2ccccc12	624	-3.5% (inactive)	-45.9% (inactive)	171	-1.06	-1.37	0.629	4.37% (inactive)	-0.5 (inactive)	-9.9e-05 (inactive)	0.005 (inactive)	inactive	15.7% (inactive)
